Rows were chosen to be rich in hits. Some 2.6% of all compounds tested hit in one or more screens of this group.
SENP7 block – SENP7 protease inhibitors, primary screen, biochemical, luminescence, uHTS; AID 434973, 2010; actives 1.5% (n = 330,000); inhibition, % at 5 µM; Sentrin-specific protease 7 (Homo sapiens), Q9BQF6; recombinant SENP7, Z-RLRGG-aminoluciferin luminescence, 40 min;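 active means inhibition above about 50% at the single test dose, limit read from the data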
SENP8 block-1 – SENP8 protease inhibitors, primary screen, biochemical, luminescence; actives 1.2% (n = 330,000); inhibition, % at 10 µM; AID 2540, 2010; Sentrin-specific protease 8 (Homo sapiens), Q96LD8; purified SENP8, Z-RLRGG-aminoluciferin cleavage; in the data active means inhibition above about 50%
Target sequence (Q96LD8 whole entry, looked up): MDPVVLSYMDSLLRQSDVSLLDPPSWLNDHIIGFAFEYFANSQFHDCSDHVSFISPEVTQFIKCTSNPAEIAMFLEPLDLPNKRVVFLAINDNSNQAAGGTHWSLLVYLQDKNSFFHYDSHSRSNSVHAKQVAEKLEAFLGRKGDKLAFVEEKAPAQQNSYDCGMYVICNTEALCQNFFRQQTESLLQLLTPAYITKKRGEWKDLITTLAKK
Platelet DG rel – inhibitors of platelet dense granule secretion, primary screen, cell-based, MLPCN, human platelets; inhibition, %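 (compounds screened at 7.5 µM in platelet-rich plasma)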; actives 0.22% (n = 300,000); human platelet-rich plasma, SFLLRN dense granule ATP release, luminescence;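 active means mean replicate score, as percent of positive control, at or above 50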
SENP8 block-2 – human SENP8 protease inhibitors, primary screen, biochemical, fluorescence, Nedd8 protein substrate, uHTS; actives 0.64% (n = 360,000); inhibition, % at 20 µM; recombinant SENP8; in the data active means inhibition mostly above about 40%, no sharp cut-off; inactive means mostly below about 27%
SENP1 inh – human SENP1 catalytic domain inhibitors, primary screen, biochemical, FRET, uHTS | recombinant SENP1 catalytic domain, CyPet-SUMO1-YPet FRET cleavage | inhibition, % at 10 µM | Sentrin-specific protease 1 (Homo sapiens), Q9P0U3 | actives 0.21% (n = 360,000) | AID 624204, 2012;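 active means inhibition at least 30% at 10 µM, raw YFP signal under a set limit, fluorescence ratio 0.5 to 1.5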
Target sequence (Q9P0U3 419-644 limits assumed): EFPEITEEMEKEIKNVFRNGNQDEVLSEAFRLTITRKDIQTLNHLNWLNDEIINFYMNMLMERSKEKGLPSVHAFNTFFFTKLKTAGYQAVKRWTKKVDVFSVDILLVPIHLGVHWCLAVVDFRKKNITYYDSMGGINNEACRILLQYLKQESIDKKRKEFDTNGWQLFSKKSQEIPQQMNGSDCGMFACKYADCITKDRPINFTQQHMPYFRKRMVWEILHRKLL
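Controls: no-enzyme wells low, DMSO-plus-enzyme wells high control. Test system: human recombinant His6-tagged SENP1 catalytic domain enzyme. Reagent: SFCypet-SUMO1-SFYpet FRET protein substrate, 25 nM final. Doses: one dose per compound, 10 µM, 0.5% DMSO. Detection: FRET, CFP and YFP emission. Timing: 50 min reaction at room temperature.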
SENP6 inh – SENP6 protease inhibitors, primary screen, biochemical, luminescence, uHTS. Sentrin-specific protease 6 (Homo sapiens), Q9GZR1. Recombinant SENP6 catalytic domain, aminoluciferin luminescence. inhibition, % at 10 µM. actives 1.8% (n = 330,000). AID 2599, 2010;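 active means inhibition above about 50% at the single tested dose, limit read from the data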
SENP8 confirm – SENP8 protease inhibitors, retest, confirmation, biochemical, luminescence, single concentration. shares compounds with SENP7 block. Recombinant SENP8, Z-RLRGG-aminoluciferin luminescence, 60 min. inhibition, % at 12.5 µM. actives 40% (n = 6,200). AID 488912, 2010;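 active means mean inhibition across replicates above about 50%, limit read from the data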
SENP6 confirm – SENP6 protease inhibitors, confirmation, biochemical, luminescence, single concentration; inhibition, % at 12.5 µM; recombinant SENP6, Z-RLRGG-aminoluciferin luminescence; shares compounds with SENP7 block; actives 58% (n = 6,200)
SENP7 confirm – SENP7 protease inhibitors, retest, confirmation, biochemical, luminescence, single concentration. shares compounds with SENP7 block. recombinant SENP7, Z-RLRGG-aminoluciferin luminescence, 40 min. inhibition, % at 12.5 µM. actives 69% (n = 6,200). AID 488917, 2010
Casp3 SENP sel – caspase-3 protease inhibitors, confirmation, selectivity assay for SENP inhibitor project, biochemical, single concentration; shares compounds with SENP7 block; purified caspase-3, Z-DEVD-aminoluciferin luminescence, 60 min; inhibition, % at 12.5 µM; actives 60% (n = 6,200); AID 488918, 2010;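 active means mean inhibition above about 50%, limit read from the data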
SENP luc ctr – counter-screen for SENP inhibitors: luminescence interference | shares compounds with SENP7 block | Pre-incubated SENP8/Z-RLRGG-aminoluciferin, luciferase luminescence interference | inhibition, % at 12.5 µM | actives 39% (n = 6,200);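 active means mean inhibition above about 50% when retested at one dose, limit read from the data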
Of the large screens only hits and unclear results are named; the others gave an inactive call (follow-up assays come after a bar, where shown).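 How the source made its calls, unless noted: active means mean inhibition above about 50% in the one-dose retest (limit read from the data); inactive means the rest.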

O=[N+]([O-])c1ccccc1NCCNc1ncc(C(F)(F)F)cc1Cl	none
COc1ccc2c(c1)sc1nc(-c3ccccc3)cn12	SENP7 block 99, SENP8 block-1 96, Platelet DG rel 54, SENP6 inh 96 | SENP8 confirm inactive | SENP6 confirm 101 | SENP7 confirm 104 | Casp3 SENP sel 98 | SENP luc ctr 99
COc1ccc(C(=O)Nc2ccc3c(c2)OCCO3)cc1Br	SENP7 block 61.5, SENP8 block-1 56.1, SENP6 inh 72.3 | SENP8 confirm inactive | SENP6 confirm inactive | SENP7 confirm 79.8 | Casp3 SENP sel 53.8 | SENP luc ctr inactive
O=C(Nc1nnc(-c2ccco2)o1)c1ccc2ccccc2c1	SENP6 inh 71 | SENP8 confirm inactive | SENP6 confirm inactive | SENP7 confirm inactive | Casp3 SENP sel inactive | SENP luc ctr inactive
CCOC(=O)CN1C(=O)S/C(=C\c2ccc(-c3cccc(C(=O)O)c3C)o2)C1=O	SENP6 inh 55 | SENP8 confirm inactive | SENP6 confirm inactive | SENP7 confirm 52 | Casp3 SENP sel inactive | SENP luc ctr inactive
CCOC(=O)c1cccc(NC(=O)Nc2ccc(OCC)cc2)c1	none
O=c1c2ccccc2nc2c3ccccc3cnn12	none
O=C1/C(=C/c2ccc(O)c(O)c2)Oc2cc(O)ccc21	none (no result: Platelet DG rel)
N#CCSc1nnc2sc3ccccc3n12	SENP7 block 87 | SENP8 confirm inactive | SENP6 confirm inactive | SENP7 confirm inactive | Casp3 SENP sel inactive | SENP luc ctr inactive
Cc1ccc([N+](=O)[O-])cc1N	none
COC(=O)c1ccccc1NC(=O)/C=C/c1ccco1	none
Fc1ccc(Nc2ccc3ccccc3n2)c(F)c1	SENP7 block 99, SENP8 block-1 95, SENP6 inh 95 | SENP8 confirm 98 | SENP6 confirm 99 | SENP7 confirm 103 | Casp3 SENP sel 95 | SENP luc ctr 93
O=C(/C=C/Nc1ccccc1F)c1cccs1	SENP7 block 100.0, SENP8 block-1 96.2, SENP6 inh 95.8 | SENP8 confirm 97.2 | SENP6 confirm 99.8 | SENP7 confirm 102.8 | Casp3 SENP sel 97.5 | SENP luc ctr 96.6
Nc1c(C(=O)Nc2ccc3c(c2)OCCO3)nnn1Cc1cccc(Br)c1	SENP7 block 58.2, SENP6 inh 67.7 | SENP8 confirm inactive | SENP6 confirm inactive | SENP7 confirm 84.8 | Casp3 SENP sel inactive | SENP luc ctr 66.4
